One experiment relates to MDA-MB-468 cells. The experiment is described as follows: Western blot analysis of UPR / PERK-eIF2α-ATF4 pathway proteins. The experiment is classed as cell-based, human. The following applies: for baseline phosphorylation of PERK and eIF2α, inhibitor alone: Western blot; for effect on DH20931-induced accumulation of ATF4 protein / effect on DH20931-induced phosphorylation of PERK and eIF2α: co-treatment with DH20931, Western blot. The method, boiled down:
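Treatment lasted 24 h at 0, 2.5, 5, 10 or 20 μM test compound. Western blots were developed with BCIP/NBT substrate. Bands were quantified by densitometry and normalized to a loading control such as β-actin.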

The next experiment has as its system 4T1-CERS2^+/+ cells. The experiment is described as follows: Mitochondrial Ca2+ by Rhod-2 AM confocal microscopy. The experiment is classed as cell-based, mouse. The following applies: 6 h. A digest of the protocol: (§1)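 Cells were seeded on glass-bottom dishes and grown overnight to ~70% confluence, in triplicate. Exposure was 6 h to test compound (5 or 10 μM) or thapsigargin (1 or 2 μM) as ER Ca2+-depletion control. Cells were rinsed in HBSS and co-loaded 20 min at 37°C with 1 μM Mag-Fluo-4 AM (ER Ca2+) and 100 nM Rhod-2 AM (mitochondrial Ca2+).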

The subject of the next experiment is 4T1-CERS2^−/− cells. The experiment is described as above. In kind it is cell-based, mouse. The following applies: 6 h. A digest of the protocol: as §1

Turning to `Cc1ccc2cc(-c3c(C)ccc(C(=O)c4c(-c5ccccc5)n(C)n(-c5ccccc5)c4=O)c3N)ccc2n1` [AMG44], in the experiment on MDA-MB-468 cells, the “baseline phosphorylation of PERK and eIF2α, inhibitor alone” value was “decrease in the baseline phosphorylation levels of both PERK and eIF2α”; the “effect on DH20931-induced accumulation of ATF4 protein” value is on record as “attenuated the DH20931-induced accumulation of ATF4 protein”; the “effect on DH20931-induced phosphorylation of PERK and eIF2α” value is “markedly diminished it”.

Take `Cn1cc(-c2ccc3c(c2)CCN3C(=O)Cc2cccc(C(F)(F)F)c2)c2c(N)ncnc21` [GSK2606414]: in the experiment with MDA-MB-468 cells, the “baseline phosphorylation of PERK and eIF2α, inhibitor alone” value is “decrease in the baseline phosphorylation levels of both PERK and eIF2α”; the “effect on DH20931-induced accumulation of ATF4 protein” value is “attenuated the DH20931-induced accumulation of ATF4 protein”; the “effect on DH20931-induced phosphorylation of PERK and eIF2α” value is “did not affect the DH20931-induced phosphorylation”.

With `C/C=C(/C)C(=O)O[C@H]1C(C)=C2[C@H]([C@@H]1OC(=O)CCCCCCC)[C@@](C)(OC(C)=O)C[C@H](OC(=O)CCC)[C@@]1(O)[C@H]2OC(=O)[C@@]1(C)O` [Tg, thapsigargin], the “mitochondrial Ca2+ levels” value with 4T1-CERS2^+/+ cells is on record as “increase in mitochondrial Ca^2+ levels”. Besides, in the experiment with 4T1-CERS2^−/− cells, the “mitochondrial Ca2+ increase in the absence of CerS2” value is given as “completely abolished”.
